Assay results reported in ChEMBL document CHEMBL2412993, “Antiprotozoal activity of bicyclic diamines with a N-methylpiperazinyl group at the bridgehead atom” (Bioorg Med Chem, 2013).
Activity calls are given as the source filed them. The rule behind the calls is not given here.

Assays:
[1] = Selectivity index, ratio of IC50 for rat L6 cells to IC50 for bloodstream form of Trypanosoma brucei rhodesiense STIB 900; type: toxicity, cell-based; settings: read-out: Ratio IC50
In short: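 Medium was MEM with 2-mercaptoethanol and 15% heat-inactivated horse serum, dilutions 90 to 0.123 µg/mL. Wells held 10^4 STIB 900 bloodstream forms or rat L-6 myoblasts. Dye was added for a further 2–4 h, then fluorescence read (ex 536/em 588 nm) as % of control. SI is L-6 IC50 over parasite IC50.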

[2] = system: Plasmodium falciparum; assay: Antiprotozoal activity against chloroquine- and pyrimethamine-resistant Plasmodium falciparum K1 after 48 hrs by [3H]-hypoxanthine incorporation assay; type: functional, organism-based
In short: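 Infected human red cells in RPMI 1640 with 5% Albumax, exposed to serial dilutions from 5 to 0.078 µg/mL for 48 h at 37 °C under reduced oxygen. [3H]-hypoxanthine (0.5 µCi/well) added, then a further 24 h. Cells harvested onto filters and scintillation counted as % of untreated control. IC50 taken from sigmoidal curves; duplicate, repeated once.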

[3] = system: L6; assay: Cytotoxicity against rat L6 cells after 72 hrs by microplate fluorometry; type: cell-based; settings: L6, 72 h
In short: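 Rat skeletal myoblasts (L-6) run in the same Alamar Blue microplate format: MEM with 2-mercaptoethanol and 15% heat-inactivated horse serum, dilutions 90 to 0.123 µg/mL, 72 h at 37 °C in 5% CO₂. Alamar Blue for a further 2–4 h, fluorescence at ex 536 / em 588 nm as percent of control. Mefloquine standard.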

[4] = system: Trypanosoma brucei rhodesiense; assay: Antiprotozoal activity against bloodstream form of Trypanosoma brucei rhodesiense STIB 900 after 72 hrs by microplate fluorometry; type: functional, organism-based; settings: STIB 900, 72 h
In short: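 Bloodstream forms (10⁴/well) in MEM with 2-mercaptoethanol and 15% heat-inactivated horse serum, serial dilutions 90 to 0.123 µg/mL, 72 h at 37 °C under 5% CO₂. Alamar Blue added for a further 2–4 h. Fluorescence read at ex 536 / em 588 nm and expressed as percent of control. Melarsoprol standard.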

[5] = Selectivity index, ratio of IC50 for rat L6 cells to IC50 for chloroquine- and pyrimethamine-resistant Plasmodium falciparum K1; type: toxicity, cell-based; settings: L6 cells versus Plasmodium falciparum K1, read-out: Ratio IC50
In short: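 The L-6 IC50 comes from the 72 h Alamar Blue assay on rat myoblasts (MEM, 15% horse serum, 90–0.123 µg/mL). The K1 IC50 comes from [3H]-hypoxanthine uptake by infected human red cells: 48 h exposure to 5–0.078 µg/mL, then 24 h with label. SI is L-6 IC50 over K1 IC50.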

[6] = system: Trypanosoma brucei rhodesiense; assay: Antiprotozoal activity against bloodstream form of Trypanosoma brucei rhodesiense STIB 900 infected in NMRI mouse assessed as reduction in parasitemia at 50 mg/kg, ip qd for administered 3 days post-inoculation for 4 consecutive days; type: functional, organism-based; parameters: dose 50 mg/kg
[7] = system: Plasmodium berghei; assay: Antiprotozoal activity against bloodstream form of Plasmodium berghei ANKA infected in NMRI mouse assessed as mean survival time at 50 mg/kg, ip qd for administered starting 4 h post-infection for 4 consecutive days (reference value: 6 to 7 days); settings: route intraperitoneal
[8] = system: Plasmodium berghei; assay: Antiprotozoal activity against Plasmodium berghei ANKA infected in NMRI mouse assessed as reduction in parasitemia at 50 mg/kg, ip qd for administered starting 4 h post-infection for 4 consecutive days; parameters: scale not given: the % may be the effect or the level left; settings: route intraperitoneal

With `c1ccc(C2CC3(N4CCCCC4)CCN(CCCN4CCCCC4)C2C(c2ccccc2)C3)cc1` (racemic) as the compound, how does the selectivity ratio [1] read?
Its selectivity ratio is 7.5.

With `CCN(CC)CC(=O)NC1CC2(N3CCN(C)CC3)CC(c3ccccc3)C1C(c1ccccc1)C2` (racemic) as the compound, how does the IC50 [2] read?
Its IC50 is 370 nM.

And the IC50 [3]?
The IC50 was 26400 nM.

And the IC50 [4]?
The IC50 was 670 nM.

What about the selectivity ratio [1] of the same compound?
The selectivity ratio was 39.4.

What about the selectivity ratio [5] of the same compound?
The selectivity ratio was 71.3.

For `CN1CCN(C23CC(NC(=O)CN4CCCC4)C(C(c4ccccc4)C2)C(c2ccccc2)C3)CC1` (racemic), which IC50 [2] is on record?
Its IC50 is 280 nM.

And the IC50 [3]?
Its IC50 is 27800 nM.

What about the IC50 [4] of the same compound?
The IC50 was 250 nM.

And the selectivity ratio [1]?
The selectivity ratio was 111.

What about the selectivity ratio [5] of the same compound?
The selectivity ratio was 99.3.

What does the source list for `CN1CCN(C23CC(NC(=O)CN4CCCCC4)C(C(c4ccccc4)C2)C(c2ccccc2)C3)CC1` (racemic)?
IC50 [2]: 350 nM; IC50 [3]: 22100 nM; IC50 [4]: 94 nM; Activity [6]: inactive; selectivity ratio [1]: 235; selectivity ratio [5]: 63.2

Which IC50 [2] does the source give for `CCN(CC)CCC(=O)NC1CC2(N3CCN(C)CC3)CC(c3ccccc3)C1C(c1ccccc1)C2` (racemic) here?
Its IC50 is 670 nM.

What about the IC50 [3] of the same compound?
Its IC50 is 35900 nM.

What about the IC50 [4] of the same compound?
The IC50 was 2290 nM.

And the selectivity ratio [1]?
Its selectivity ratio is 15.7.

What about the selectivity ratio [5] of the same compound?
The selectivity ratio was 53.6.

Which results are given for `CN1CCN(C23CC(NC(=O)CCN4CCCC4)C(C(c4ccccc4)C2)C(c2ccccc2)C3)CC1` (racemic)?
IC50 [2]: 550 nM; IC50 [3]: 42200 nM; IC50 [4]: 3100 nM; selectivity ratio [1]: 13.6; selectivity ratio [5]: 76.7

Which results are given for `CN1CCN(C23CC(NC(=O)CCN4CCCCC4)C(C(c4ccccc4)C2)C(c2ccccc2)C3)CC1` (racemic)?
IC50 [2]: 230 nM; IC50 [3]: 15400 nM; IC50 [4]: 1270 nM; selectivity ratio [1]: 12.1; selectivity ratio [5]: 66.7

Which IC50 [2] does the source give for `CCN(CC)C(=O)CNC1CC2(N3CCN(C)CC3)CC(c3ccccc3)C1C(c1ccccc1)C2` (racemic) here?
The IC50 was 1160 nM.

What about the IC50 [3] of the same compound?
Its IC50 is 37900 nM.

What about the IC50 [4] of the same compound?
Its IC50 is 500 nM.

What about the selectivity ratio [1] of the same compound?
The selectivity ratio was 75.9.

What about the selectivity ratio [5] of the same compound?
The selectivity ratio was 32.7.

For `CN1CCN(C23CC(NCCC(=O)N4CCCC4)C(C(c4ccccc4)C2)C(c2ccccc2)C3)CC1` (racemic), which IC50 [2] is on record?
The IC50 was 590 nM.

And the IC50 [3]?
Its IC50 is 21400 nM.

And the IC50 [4]?
Its IC50 is 500 nM.

And the selectivity ratio [1]?
The selectivity ratio was 42.9.

What about the selectivity ratio [5] of the same compound?
The selectivity ratio was 36.4.

What does the source list for `CN1CCN(C23CC(NCCCN4CCCC4)C(C(c4ccccc4)C2)C(c2ccccc2)C3)CC1` (racemic)?
IC50 [2]: 670 nM; IC50 [3]: 22600 nM; IC50 [4]: 1610 nM; selectivity ratio [1]: 14.1; selectivity ratio [5]: 33.8

Which IC50 [4] does the source give for `c1ccc(C2CC3(N4CCCCC4)CC(NCCCN4CCCC4)C2C(c2ccccc2)C3)cc1` (racemic) here?
The IC50 was 2020 nM.

What about the selectivity ratio [1] of the same compound?
Its selectivity ratio is 13.4.

With `CCN(CC)CCCN1CCC2(N3CCN(C)CC3)CC(c3ccccc3)C1C(c1ccccc1)C2` (racemic) as the compound, how does the IC50 [2] read?
Its IC50 is 60 nM.

What about the IC50 [3] of the same compound?
Its IC50 is 68100 nM.

What about the IC50 [4] of the same compound?
Its IC50 is 2560 nM.

What about the Time [7] of the same compound?
Its Time is 4 days.

And the Activity [8]?
Its Activity is 17%.

What about the selectivity ratio [1] of the same compound?
Its selectivity ratio is 26.6.

What about the selectivity ratio [5] of the same compound?
Its selectivity ratio is 1140.

What does the source list for `CN1CCN(C23CCN(CCCN4CCCC4)C(C(c4ccccc4)C2)C(c2ccccc2)C3)CC1` (racemic)?
IC50 [2]: 60 nM; IC50 [3]: 43500 nM; IC50 [4]: 2590 nM; Time [7]: 4 days; Activity [8]: 0%; selectivity ratio [1]: 16.8; selectivity ratio [5]: 726

What does the source list for `CN1CCN(C23CCN(CCCN4CCCCC4)C(C(c4ccccc4)C2)C(c2ccccc2)C3)CC1` (racemic)?
IC50 [2]: 50 nM; IC50 [3]: 28900 nM; IC50 [4]: 2540 nM; Time [7]: 4 days; Activity [8]: 11%; selectivity ratio [1]: 11.4; selectivity ratio [5]: 577

With `C[C@@H]1CC[C@H]2[C@@H](C)C(=O)O[C@@H]3O[C@@]4(C)CC[C@@H]1[C@]32OO4` [ARTEMISININ] as the compound, how does the IC50 [2] read?
Its IC50 is 6.4 nM.

What about the selectivity ratio [5] of the same compound?
The selectivity ratio was 70.4.

Which Time [7] does the source give for `CCN(CC)CCCC(C)Nc1ccnc2cc(Cl)ccc12` (centres undefined) [CHLOROQUINE] here?
Its Time is 20 days.

What about the Activity [8] of the same compound?
Its Activity is 99.6%.
